Screening results deposited in PubChem BioAssay by several laboratories.
SKKanGAS inh: inhibitors of SKKanGAS S. pyogenes growth in kanamycin (SK-promoter or general growth effect). inhibition, % at 7.5 µM. hit rate 1.3% among 300,000. BacTiter-Glo, 6 h. AID 1662;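 active means mean replicate score, as percent of positive control median, at least 50; inconclusive means mean below 50 but one replicate at or above 50; inactive means mean and every replicate below 50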;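 further: strain carries kanamycin resistance gene driven by streptokinase promoter and grows in 40 µg/ml kanamycin; loss of luminescence reflects streptokinase promoter inhibition or plain growth inhibition; 0% = median of DMSO wells and 100% = positive control at its reference dose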
WT yeast gro inh: growth inhibition of WT yeast, mitochondrial fusion screen. mitochondrial fusion phenotypic screen, WT strain. inhibition, % at 10 µM. hit rate 2.1% among 190,000. AID 1362; in the data active means inhibition above about 58%; tested in S. cerevisiae
Ins promoter up: MIN6 insulin promoter up-regulation; MIN6 insulin promoter-GFP reporter, high-content imaging; active compounds read high; z-score at 5 µM; hit rate 0.3% among 190,000; AID 1625;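 active means z-score above 3 at 5 µM with at least 500 cells counted in the well; inconclusive means wells under 500 cells, flagged as cytotoxic or low count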
Autophagy mod: autophagy modulation, high-content screen. calls only at 10 µM (by protocol). hit rate 0.98% among 190,000. MEF GFP-LC3 puncta imaging; test concentration mostly 10 µM;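 active means percentage of spot-positive cells more than 3 SD above its plate mean, without a fluorescence outlier flag or 80% toxicity; inconclusive means no clear call, values can overlap the other calls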;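 further: spot-positive cell cutoff set from DMSO-treated cells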
Cl transport mod: modulates chloride dependent transport by human KCC2. KCC2 cells, thallium flux FluoZin-2 fluorescence. hit rate 2.2% among 190,000. AID 1456. B-score of Tl+ flux slope (higher = more flux/activation; lower = inhibition) at 10 µM;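 active means thallium flux slope and its plate-corrected score both differing from the plate sample mean at a set confidence after two filtering rounds, in either direction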;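 further: slope of fluorescence scaled to starting intensity during 10 to 20 s after thallium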
Rad51 HR inh: Rad51 (human) homologous recombination inhibition | Q06609 | hRad51 DNA strand exchange, fluorescence dequenching | inhibition, % at 10 µM | hit rate 0.085% among 200,000;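 active means inhibition above 40% at the single screening dose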;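 further: 0% = DMSO control wells and 100% = blanks with heterologous ssDNA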
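Material: Human Rad51 nucleoprotein filaments preassembled on unlabelled ssDNA | Also added: Labelled 47-mer dsDNA for strand exchange | Dosing: Single dose, 10 µM final compound | Schedule: 30-min compound preincubation and 15-min exchange, both room temperature | Technique: Fluorescence dequenching at 485/520 nm | Measure: Percent inhibition relative to plate controls and blanks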
Starred values were filed as active, the others as inactive; i = inactive; ? = inconclusive; / = not tested or not shown; + = active, no number. In the library only some 4.2% were active in any assay of this set; here they are far more common.

SMILES	SKKanGAS inh	WT yeast gro inh	Ins promoter up	Autophagy mod	Cl transport mod	Rad51 HR inh
O=C1NC(=S)N/C1=C\c1ccc(N2CCOCC2)cc1	-1	13	1.1	i	0.89	-25
O=C(c1cc(-c2ccccc2)nc2ccccc12)N1CCCc2ccccc21	28	63*	-0.1	i	-1.1	/
O=C(CSc1ncc(-c2ccccc2)n1C1CCCC1)N1CCc2ccccc21	2	-6	-0.01	i	/	-1
CO[C@H]1C=CO[C@@]2(C)Oc3c(C)c(O)c4c(O)c(c(C=NN5CCN(C6CCCC6)CC5)c(O)c4c3C2=O)NC(=O)C(C)=CC=C[C@H](C)[C@H](O)[C@@H](C)[C@@H](O)[C@@H](C)[C@H](OC(C)=O)[C@@H]1C	105*	8	-0.98	/	-0.66	-2
COc1ccc(NC(=O)c2sc3nc(-c4cccnc4)ccc3c2N)cc1	3	/	6*	/	-1.3	-31
O=C(/C(=C/O)N=Nc1cccc(C(F)(F)F)c1)c1ccccc1	-3	95*	1.1	i	-0.42	1
COc1ccccc1NC(=O)CSc1nnc(CNC(=O)c2ccco2)o1	0	6	-0.9	i	/	-16
Cc1ccc(OCC(=O)N/N=C/c2cc([N+](=O)[O-])ccc2N2CCCCC2)cc1	10	14	-0.58	+	-0.39	/
O=C(CN1C(=O)CCSc2ccc(S(=O)(=O)N3CCCC3)cc21)Nc1ccccc1	-2	/	/	/	/	/
Cc1ccc(C)c(S(=O)(=O)/N=C2\C=C(NS(=O)(=O)c3ccccc3)C(=O)c3ccccc32)c1	107*	/	/	/	/	/
O=S(=O)(Nc1nc2ccccc2nc1Cl)c1ccc2ccccc2c1	51*	-9	-0.16	i	-3.7	-1
NC(=O)c1ccc(-n2nnnc2SCC(=O)Nc2ccccc2F)cc1	6	/	/	/	/	/
Cc1cnc(=O)[nH]c1SCc1cccc([N+](=O)[O-])c1	-3	/	/	/	/	/
CCn1nc(-c2ccccc2)c2nc3ccccc3nc21	1	-8	1.6	+	-0.15	-82
CC1CCN(C(C)C(=O)Nc2ccccc2-c2ccccc2)CC1 (centres undefined)	-9	60*	-0.45	i	-0.25	-5
c1cncc(-c2nc(NCc3ccco3)c3ccccc3n2)c1	-6	-6	-3.1	i	/	-2
O=C(NC(=S)Nc1ccc(N2CCOCC2)cc1)c1ccco1	49	0	0.17	i	11*	-2
COc1cc(C(=O)NCC(=O)NCC2COc3ccccc3O2)cc(OC)c1OC (centres undefined)	-4	/	/	/	/	/
NC(=S)n1[nH]c(-c2ccc([N+](=O)[O-])cc2)c(N=Nc2ccc(Cl)cc2)c1=O	/	78*	-5	i	-1.4	1
C/C(=N\NC(=O)c1ccc(-c2ccccc2)cc1)C1C(=O)c2ccccc2C1=O	130*	9	0.23	i	0.93	-68
Cc1cc(N/N=C/c2c(O)ccc3ccccc23)nc(-c2ccccc2O)n1	85*	1	-0.52	i	-0.2	9
CCCCC(Nc1ncnc2ccccc12)C(=O)O (centres undefined)	-2	37	-0.33	i	1.2	73*
CC(C)(C)c1ccc(Cn2ccc(-c3ccc4c(c3)OCO4)n2)cc1	53*	-6	/	i	-0.17	-1
CCNC(=S)N(CCc1c(C)[nH]c2ccc(C)cc12)Cc1cccs1	1	71*	-0.05	i	0.46	3
CCC(=O)Nc1ccc(Br)c(Cl)c1	-8	91*	/	i	0.15	/
SMILES	SKKanGAS inh	WT yeast gro inh	Ins promoter up	Autophagy mod	Cl transport mod	Rad51 HR inh
Cc1ccc(NC(=S)N/N=C/c2ccc(OCCC(C)C)cc2)c(C)c1	17	13	-0.55	i	2.1	/
COc1ccc(NC(=S)NC2CCCCC2)c(OC)c1	-4	-2	-0.07	i	-0.017	-7
CCC(C)Sc1cccc(-c2nc3ccc(C)cn3c2NC2CCCCC2)c1 (centres undefined)	5	/	/	/	/	/
N#Cc1nc(-c2ccc(F)cc2)oc1N1CCCCC1	2	/	/	/	/	/
CCOC(=O)N1CCC(NC(=O)c2cc(-c3ccc(F)cc3)[nH]c2C)CC1	-22	67*	-0.29	i	/	/
OC(CNCc1ccncc1)c1ccccc1 (centres undefined)	-3	/	/	/	/	/
CCOC(=O)c1c(N)sc(C(O)(C(F)(F)F)C(F)(F)F)c1-c1ccc(F)cc1	6	-12	0.81	i	0.053	-5
O=[N+]([O-])c1ccc(-c2ccc(/C=N/Nc3nc(NCc4ccccc4)nc(N4CCOCC4)n3)o2)cc1	33	6	/	+	/	-295
CC(C)C(=O)NCCc1nc2ccccc2n1CCCOc1ccc(Cl)cc1	-3	70*	-0.62	i	-1.6	-1
COC(=O)c1ccc(CN2CCCC(CO)(Cc3ccc(F)cc3F)C2)cc1 (centres undefined)	-12	/	/	/	/	/
COc1ccc(-c2csc(NC(=O)c3nc(-c4ccccc4)oc3C)n2)cc1	7	4	0.12	i	1	-5
O=C(C1=C[C@@H](C2CC2)C[C@@H](OCc2ccc(CO)cc2)O1)N1CCN(Cc2ccc3c(c2)OCO3)CC1	1	-2	-0.09	i	1.4	5
COc1ccc(/C=C/C(=O)N[C@H](C(=O)O)C(C)C)cc1	-3	8	-0.14	i	0.23	2
CC1(C)C(=O)OC(c2cccc([N+](=O)[O-])c2)C2(CCCCC2)C1=O (centres undefined)	-1	-8	0.95	i	0.61	0
COc1ccccc1C(=O)NCCC(=O)NC1CCCC(C)C1C (centres undefined)	-2	/	/	/	/	/
CCn1cc(CN2CCCC(CNS(=O)(=O)c3ccc(OC)cc3)C2)cn1 (centres undefined)	-4	/	/	/	/	/
CCOc1ccc(OCC)c(S(=O)(=O)NCCOC23CC4CC(CC(C4)C2)C3)c1	2	74*	/	i	-0.34	11
OC(CSc1ccccc1Cl)CN1CCN(c2ccccc2F)CC1 (centres undefined)	-2	46	-0.07	i	/	5
Cc1ccc(-c2nc(NCc3ccco3)c3ccccc3n2)cc1	5	67*	-1.1	i	-0.19	2
CCN(CC)S(=O)(=O)c1ccc2c(c1)c(=O)c(C(=O)NCCc1ccccc1)cn2C	-1	/	/	/	/	/
CC(C)[n+]1ccn(C2=C([O-])c3ccccc3C(=O)/C2=N\S(=O)(=O)c2ccccc2)c1	-7	/	1.5	/	1.3	/
FC(F)Oc1ccc(NC(=S)NCc2ccccc2)cc1Cl	4	58*	0.33	i	-0.031	1
CCCCn1c(=O)[nH]c(=O)c2c1nc(-c1ccccc1F)n2Cc1ccccc1OC	29	27	-1.5	i	-2	23
NC1=NC(=O)/C(=C/c2cn(Cc3ccccc3)c3ccccc23)S1	0	-19	-0.41	i	-0.095	-18
COc1ccc(-c2c/c(=N\c3nc(-c4ccccc4)c(C)s3)c3ccccc3o2)cc1O	59*	-9	-1.3	i	0.08	6
SMILES	SKKanGAS inh	WT yeast gro inh	Ins promoter up	Autophagy mod	Cl transport mod	Rad51 HR inh
CC1(C)CC(c2nc(-c3ccc(Cl)cc3)cs2)CCS1 (centres undefined)	65*	66*	0.25	i	1.7	/
Cc1onc(-c2ccccc2)c1C(=O)c1ccccc1	0	/	-0.29	/	-0.06	1
CCCOc1ccc2ccccc2c1/C=C1\SC(=O)NC1=O	32	/	/	/	/	/
O=C(N/N=C/c1cccn1-c1cccc(C(=O)O)c1)Nc1ccccc1	-5	3	0.29	i	-1.8	-1
Cc1cc(C)c(S(=O)(=O)c2ccccc2C)c(OCCN(C)C)n1	7	/	/	/	/	/
COC(=O)c1ccc(NC(=O)Cn2c(-c3nonc3N)nc3ccccc32)cc1	5	-12	1.5	i	0.77	-6
Cc1ccc2c(c1)c1c3n2CCCNC3CCC1 (centres undefined)	-13	-5	?	i	-0.11	-6
Cn1c(CNC(=O)c2ccco2)nnc1SCC(=O)Nc1c(F)cc(F)cc1Br	9	-9	0.71	i	0.69	12
O=Nc1c(O)n(Cc2ccc(Cl)cc2Cl)c2ccccc12	12	-2	1.6	i	1.3	-4
CC(C)(C)OC(=O)NCCCC[C@H](NC(=O)c1[nH]cnc1C(=O)N[C@@H](Cc1ccccc1)C(=O)OC(C)(C)C)C(=O)OC(C)(C)C	38	/	0.57	/	-0.31	3
O=C(Nc1nnc(C2=COCCO2)o1)c1cccc(C(F)(F)F)c1	56*	/	/	/	/	/
